Data: ChEMBL document CHEMBL4406880, “Design, synthesis, and bioactivity of dihydropyrimidine derivatives as kinesin spindle protein inhibitors” (Bioorg Med Chem, 2019)

Columns and labels:
Type in all cases: functional
[1] = test system: RXF 393; assay: Growth inhibition of human RXF393 cells assessed as growth percentage at 10 uM incubated for 48 hrs by sulforhodamine B assay relative to control; settings: RXF 393, 48 h, read-out: Activity
Procedure, shortened: (§1)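 NCI-60 single-dose screen. Cells were grown in RPMI 1640 with 5% FBS and 2 mM L-glutamine and plated at 5,000–40,000 cells/well. After an overnight preincubation at 37 °C in 5% CO2, compound was added at a final 10 µM from a DMSO stock, with DMSO/PBS controls. After 48 h, cells were TCA-fixed and stained with 0.4% SRB, and absorbance was read at 515 nm. Growth is given as a percentage of untreated control.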

[2] = test system: CCRF-CEM; assay: Growth inhibition of human CCRF-CEM cells assessed as growth percentage at 10 uM incubated for 48 hrs by sulforhodamine B assay relative to control; settings: read-out: Activity
Procedure, shortened: (§2)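 NCI-60 one-dose screen: cells in RPMI 1640 with 5% FBS and 2 mM L-glutamine, plated at 5,000–40,000 cells/well and preincubated 24 h at 37 °C, 5% CO2. Compound is added from a DMSO stock to a final 10 µM and incubated 48 h. Cells are TCA-fixed and stained with sulforhodamine B, read at 515 nm. Output is % growth versus untreated control, with a time-zero plate.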

[3] = test system: A498; assay: Growth inhibition of human A498 cells assessed as growth percentage at 10 uM incubated for 48 hrs by sulforhodamine B assay relative to control; settings: A498, 48 h, read-out: Activity; procedure, shortened: as §2
[4] = test system: SN12C; assay: Growth inhibition of human SN12C cells assessed as growth percentage at 10 uM incubated for 48 hrs by sulforhodamine B assay relative to control; settings: read-out: Activity; procedure, shortened: as §1
[5] = test system: SF-268; assay: Growth inhibition of human SF268 cells assessed as growth percentage at 10 uM incubated for 48 hrs by sulforhodamine B assay relative to control; settings: SF-268, 48 h, read-out: Activity; procedure, shortened: as §1
[6] = test system: SK-MEL-5; assay: Growth inhibition of human SK-MEL-5 cells assessed as growth percentage at 10 uM incubated for 48 hrs by sulforhodamine B assay relative to control; settings: SK-MEL-5, 48 h, read-out: Activity; procedure, shortened: as §1
[7] = test system: UACC-62; assay: Growth inhibition of human UACC62 cells assessed as growth percentage at 10 uM incubated for 48 hrs by sulforhodamine B assay relative to control; settings: UACC-62, 48 h, read-out: Activity; procedure, shortened: as §1
[8] = test system: OVCAR-8; assay: Growth inhibition of human OVCAR8 cells assessed as growth percentage at 10 uM incubated for 48 hrs by sulforhodamine B assay relative to control; settings: OVCAR-8, 48 h, read-out: Activity; procedure, shortened: as §1
[9] = test system: HOP-62; assay: Growth inhibition of human HOP62 cells assessed as growth percentage at 10 uM incubated for 48 hrs by sulforhodamine B assay relative to control; settings: HOP-62, 48 h, read-out: Activity
Procedure, shortened: (§3)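 NCI-60 one-dose screen. Cells in RPMI 1640 with 5% FBS and 2 mM L-glutamine, seeded at 5,000–40,000 cells/well according to doubling time, and preincubated overnight at 37 °C, 5% CO2. A time-zero plate was TCA-fixed at drug addition. Compound from DMSO stock, final 10 µM, 48 h; DMSO vehicle controls. Fixation with TCA, 10% final (16% for suspension cells). SRB stain, Tris solubilization, A515. Result given as % growth versus untreated cells.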

[10] = test system: SW-620; assay: Growth inhibition of human SW620 cells assessed as growth percentage at 10 uM incubated for 48 hrs by sulforhodamine B assay relative to control; settings: SW-620, 48 h, read-out: Activity; procedure, shortened: as §1
[11] = test system: HL-60(TB); assay: Growth inhibition of human HL-60(TB) cells assessed as growth percentage at 10 uM incubated for 48 hrs by sulforhodamine B assay relative to control; settings: HL-60, 48 h, read-out: Activity
Procedure, shortened: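 NCI-60 single-dose screen. Cells in RPMI 1640 with 5% FBS and 2 mM L-glutamine are plated at 5,000–40,000 cells/well and preincubated overnight at 37 °C, 5% CO2. Compound is added from a DMSO stock at 10 µM final for 48 h. Cells are TCA-fixed (suspension cells 16% final) and stained with SRB. Absorbance is read at 515 nm, and percentage growth is calculated against untreated controls with a time-zero plate.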

[12] = test system: TK-10; assay: Growth inhibition of human TK10 cells assessed as growth percentage at 10 uM incubated for 48 hrs by sulforhodamine B assay relative to control; settings: TK-10, 48 h, read-out: Activity; procedure, shortened: as §1
[13] = test system: BT-549; assay: Growth inhibition of human BT549 cells assessed as growth percentage at 10 uM incubated for 48 hrs by sulforhodamine B assay relative to control; settings: BT-549, 48 h, read-out: Activity; procedure, shortened: as §2
[14] = test system: UO-31; assay: Growth inhibition of human UO31 cells assessed as growth percentage at 10 uM incubated for 48 hrs by sulforhodamine B assay relative to control; settings: UO-31, 48 h, read-out: Activity; procedure, shortened: as §1
[15] = test system: NCI-H460; assay: Growth inhibition of human NCI-H460 cells assessed as growth percentage at 10 uM incubated for 48 hrs by sulforhodamine B assay relative to control; settings: NCI-H460, 48 h, read-out: Activity; procedure, shortened: as §3
[16] = test system: K562; assay: Growth inhibition of human K562 cells assessed as growth percentage at 10 uM incubated for 48 hrs by sulforhodamine B assay relative to control; settings: K562, 48 h, read-out: Activity; procedure, shortened: as §3
[17] = test system: HCT-15; assay: Growth inhibition of human HCT15 cells assessed as growth percentage at 10 uM incubated for 48 hrs by sulforhodamine B assay relative to control; settings: HCT-15, 48 h, read-out: Activity; procedure, shortened: as §2
[18] = test system: Malme-3M; assay: Growth inhibition of human MALME-3M cells assessed as growth percentage at 10 uM incubated for 48 hrs by sulforhodamine B assay relative to control; settings: read-out: Activity; procedure, shortened: as §3
[19] = test system: SF-539; assay: Growth inhibition of human SF539 cells assessed as growth percentage at 10 uM incubated for 48 hrs by sulforhodamine B assay relative to control; settings: SF-539, 48 h, read-out: Activity; procedure, shortened: as §1
[20] = test system: SK-MEL-2; assay: Growth inhibition of human SK-MEL-2 cells assessed as growth percentage at 10 uM incubated for 48 hrs by sulforhodamine B assay relative to control; settings: SK-MEL-2, 48 h, read-out: Activity; procedure, shortened: as §1
[21] = test system: NCI-H226; assay: Growth inhibition of human NCI-H226 cells assessed as growth percentage at 10 uM incubated for 48 hrs by sulforhodamine B assay relative to control; settings: NCI-H226, 48 h, read-out: Activity; procedure, shortened: as §3
[22] = test system: ACHN; assay: Growth inhibition of human ACHN cells assessed as growth percentage at 10 uM incubated for 48 hrs by sulforhodamine B assay relative to control; settings: read-out: Activity; procedure, shortened: as §2
[23] = test system: NCI-H23; assay: Growth inhibition of human NCI-H23 cells assessed as growth percentage at 10 uM incubated for 48 hrs by sulforhodamine B assay relative to control; settings: NCI-H23, 48 h, read-out: Activity; procedure, shortened: as §3
[24] = test system: HCC 2998; assay: Growth inhibition of human HCC2998 cells assessed as growth percentage at 10 uM incubated for 48 hrs by sulforhodamine B assay relative to control; settings: HCC 2998, 48 h, read-out: Activity; procedure, shortened: as §2

| SMILES | growth at 10 µM [1] [%] | growth at 10 µM [4] [%] | growth at 10 µM [5] [%] | growth at 10 µM [6] [%] | growth at 10 µM [7] [%] | growth at 10 µM [8] [%] | growth at 10 µM [9] [%] | growth at 10 µM [10] [%] | growth at 10 µM [12] [%] | growth at 10 µM [13] [%] | growth at 10 µM [14] [%] | growth at 10 µM [15] [%] | growth at 10 µM [16] [%] | growth at 10 µM [17] [%] | growth at 10 µM [18] [%] | growth at 10 µM [19] [%] | growth at 10 µM [20] [%] | growth at 10 µM [21] [%] | growth at 10 µM [22] [%] | growth at 10 µM [23] [%] | other results |
| --- | --- | --- | --- | --- | --- | --- | --- | --- | --- | --- | --- | --- | --- | --- | --- | --- | --- | --- | --- | --- | --- |
| CC1=C(C(=O)OC(C)C)C(c2ccc3c(c2)OCO3)NC(=S)N1 (racemic) | 106 | 105 | 103 | 98.5 | 85.2 | 102 | 119 | 107 | 98 | 96 | 84.5 | 110 | 107 | 100 | 95.9 | 98.9 | 102 | 84.1 | 99.3 | 99.2 | growth at 10 µM [2]: 105%; growth at 10 µM [3]: 109%; growth at 10 µM [11]: 105%; growth at 10 µM [24]: 115% |
| CC(=O)N1C(=S)NC(C)=C(C(=O)OCC(C)C)C1c1ccc2c(c1)OCO2 (racemic) | 106 | 94.8 | 100 | 100 | 85.7 | 95.9 | 91.9 | 97.3 | 95.4 | 86.1 | 91.8 | 105 | 78.2 | 93.3 | 108 | 101 | 102 | 94.6 | 105 | 97.1 | growth at 10 µM [3]: 104%; growth at 10 µM [11]: 98.5%; growth at 10 µM [24]: 110% |
| CC1=C(C(=O)c2ccccc2)C(c2ccc3c(c2)OCO3)NC(=O)N1 (racemic) | 109 | 97 | 100 | 98.8 | 94.3 | 99.3 | 99.2 | 98.5 | 99 | 95.6 | 80.6 | 114 | 92.7 | 99.8 | 91.7 | 99.7 | 105 | 97.4 | 108 | 107 | growth at 10 µM [2]: 98.5%; growth at 10 µM [11]: 105%; growth at 10 µM [24]: 111% |
| CC(=O)N1C(=S)NC(C)=C(C(=O)OCc2ccccc2)C1c1ccc2c(c1)OCO2 (racemic) | 101 | 54.5 | 73.8 | 91.2 | 75.3 | 80.3 | 75.5 | 65.3 | 100 | 88.8 | 85.4 | 77.9 | 55.4 | 83.8 | 91.6 | 84.2 | 88.6 | 96.3 | 95.5 | 94 | growth at 10 µM [3]: 92%; growth at 10 µM [11]: 33.6%; growth at 10 µM [24]: 110% |
| CC1=C(C(=O)OCC(C)C)C(c2ccc3c(c2)OCO3)NC(=S)N1 (racemic) | 100 | 106 | 97.8 | 92.5 | 90.3 | 102 | 121 | 115 | 101 | 95 | 89.4 | 110 | 90.7 | 100 | 105 | 109 | 101 | 97.1 | 98.5 | 99.5 | growth at 10 µM [2]: 101%; growth at 10 µM [3]: 121%; growth at 10 µM [11]: 101%; growth at 10 µM [24]: 112% |
| COCCOC(=O)C1=C(C)NC(=S)N(C(C)=O)C1c1ccc2c(c1)OCO2 (racemic) | 111 | 96.7 | 98.4 | 104 | 98.2 | 99.3 | 87.7 | 100 | 102 | 103 | 82 | 104 | 94.3 | 103 | 88.6 | 97.6 | 108 | 96.6 | 102 | 99.1 | growth at 10 µM [3]: 85.3%; growth at 10 µM [11]: 97.8%; growth at 10 µM [24]: 113% |
| CC1=C(C(=O)OCc2ccccc2)C(c2ccc3c(c2)OCO3)n2c(nc3ccccc32)N1 (racemic) | 30 to 53.2 | 47.6 to 51 | 26 to 59.6 | 25.5 to 28 | 22 to 46.2 | 39 to 46.7 | 36 to 44.2 | 17.6 to 19 | 64 to 65.6 | 44 to 50.5 | 28 to 51.1 | 6.62 to 8 | 13.8 to 25 | 23 to 30.4 | 26 to 39.7 | 9.94 to 21 | 33 to 47.8 | 58 to 58.2 | 36 to 38.4 | 49.3 to 56 | growth at 10 µM [2]: 24.9 to 31%; growth at 10 µM [24]: 50 to 56.4% |
